Drug metabolism data for seven compounds are collected here from ChEMBL document CHEMBL4219066, “Identification and Mitigation of Reactive Metabolites of 2-Aminoimidazole-Containing Microsomal Prostaglandin E Synthase-1 Inhibitors Terminated Due to Clinical Drug-Induced Liver Injury” (J Med Chem, 2018).

Molecules are shown by their SMILES.

Data set [1] is described as follows: Drug metabolism in rat hepatocytes assessed as 2-chloro-N-(4-cyano-1H-imidazol-2-yl)-5-((3-hydroxy-2,2-dimethylpropanamido)methyl)benzamide formation at 2 uM after 4 hrs by LC-MS/MS analysis. Format: ADME, cell-based, Hepatocyte.
Data set [2] in a line: Drug metabolism in human hepatocytes assessed as 2-chloro-N-(4-cyano-1H-imidazol-2-yl)-5-((3-hydroxy-2,2-dimethylpropanamido)methyl)benzamide formation at 2 uM after 4 hrs by LC-MS/MS analysis. It is filed as ADME, cell-based, Hepatocyte.
A short description of data set [3]: Drug metabolism in rat hepatocytes assessed as 2-(2-chloro-5-(pivalamidomethyl)benzamido)-1H-imidazole-4-carboxylic acid formation at 2 uM after 4 hrs by LC-MS/MS analysis. Format: ADME, cell-based, Hepatocyte.
The nature of data set [4]: Drug metabolism in human hepatocytes assessed as 2-(2-chloro-5-(pivalamidomethyl)benzamido)-1H-imidazole-4-carboxylic acid formation at 2 uM after 4 hrs by LC-MS/MS analysis. It is filed as ADME, cell-based, Hepatocyte.
Data set [5] in a line: Drug metabolism in human hepatocytes assessed as metabolite M2 formation at 2 uM after 4 hrs by LC-MS/MS analysis. Format: ADME, cell-based, Hepatocyte.
Data set [6] in a line: Drug metabolism in rat hepatocytes assessed as 2-(2-chloro-5-((3-hydroxy-2,2-dimethylpropanamido)methyl)benzamido)-N-phenyl-1H-imidazole-4-carboxamide at 2 uM after 4 hrs by LC-MS/MS analysis. Format: ADME, cell-based, Hepatocyte.
Data set [7] is described as follows: Drug metabolism in human hepatocytes assessed as 2-(2-chloro-5-((3-hydroxy-2,2-dimethylpropanamido)methyl)benzamido)-N-phenyl-1H-imidazole-4-carboxamide formation at 2 uM after 4 hrs by LC-MS/MS analysis. It is filed as ADME, cell-based, Hepatocyte.
Data set [8] in a line: Drug metabolism in rat hepatocytes assessed as 2-chloro-5-(pivalamidomethyl)benzoic acid formation at 2 uM after 4 hrs by LC-MS/MS analysis. It is filed as ADME, cell-based, Hepatocyte.
A short description of data set [9]: Drug metabolism in rat hepatocytes assessed as metabolite M2 formation at 2 uM after 4 hrs by LC-MS/MS analysis. Format: ADME, cell-based, Hepatocyte.
A short description of data set [10]: Drug metabolism in human hepatocytes assessed as 2-chloro-5-(pivalamidomethyl)benzoic acid formation at 2 uM after 4 hrs by LC-MS/MS analysis. Format: ADME, cell-based, Hepatocyte.
Data set [11] is described as follows: Drug level in rat hepatocytes treated with 2-Chloro-N-(4-cyano-1H-imidazol-2-yl)-5-(pivalamidomethyl)benzamide at 2 uM after 4 hrs by LC-MS/MS analysis. It is filed as ADME, cell-based, Hepatocyte.
Data set [12] can be described thus: Drug level in human hepatocytes treated with 2-Chloro-N-(4-cyano-1H-imidazol-2-yl)-5-(pivalamidomethyl)benzamide at 2 uM after 4 hrs by LC-MS/MS analysis. It is filed as ADME, cell-based, Hepatocyte.
The nature of data set [13]: Drug metabolism in human hepatocytes assessed as metabolite formation at 2 uM after 4 hrs by LC-MS/MS analysis. It is filed as ADME, cell-based, Hepatocyte.
Data set [14] can be described thus: Drug metabolism in rat hepatocytes assessed as metabolite formation at 2 uM after 4 hrs by LC-MS/MS analysis. It is filed as ADME, cell-based, Hepatocyte.
A short description of data set [15]: Drug level in rat hepatocytes treated with 2-Chloro-N-(4-(hydroxymethyl)-1H-imidazol-2-yl)-5-(pivalamidomethyl)benzamide at 2 uM after 4 hrs by LC-MS/MS analysis. It is filed as ADME, cell-based, Hepatocyte.
Data set [16] is described as follows: Drug level in rat hepatocytes treated with 2-(2-Chloro-5-(pivalamidomethyl)benzamido)-N-phenyl-1Himidazole-4-carboxamide at 2 uM after 4 hrs by LC-MS/MS analysis. It is filed as ADME, cell-based, Hepatocyte.
Data set [17] is described as follows: Drug level in human hepatocytes treated with 2-(2-Chloro-5-(pivalamidomethyl)benzamido)-N-phenyl-1Himidazole-4-carboxamide at 2 uM after 4 hrs by LC-MS/MS analysis. Format: ADME, cell-based, Hepatocyte.
Data set [18] in a line: Drug level in human hepatocytes treated with 2-Chloro-N-(4-(hydroxymethyl)-1H-imidazol-2-yl)-5-(pivalamidomethyl)benzamide at 2 uM after 4 hrs by LC-MS/MS analysis. Format: ADME, cell-based, Hepatocyte.
Data set [19] is described as follows: Drug level in human liver microsomes treated with 2 -Chloro-N-(4,5-dimethyl-1H-imidazol-2-yl)-5-(pivalamidomethyl)benzamide at 2 uM after 0.5 hrs in presence of 1:1 ratio of unlabeled GSH and [glycine 13C2,15N]-labelled GSH by HPLC-MS analysis. It is filed as ADME, microsome. The method, boiled down:
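Glutathione-trapping incubation in human liver microsomes fortified with GSH to capture reactive intermediates. Metabolites and GSH adducts were identified by MS.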
(In general: Microsomes from liver hold many membrane-bound enzymes, among them those of drug oxidation.)

Data set [20] is described as follows: Drug metabolism in human hepatocytes assessed as N-carbamimidoyl-2-chloro-5-(pivalamidomethyl)benzamide formation at 2 uM after 4 hrs by LC-MS/MS analysis. Format: ADME, cell-based, Hepatocyte.
Data set [21] in a line: Drug metabolism in rat hepatocytes assessed as N-carbamimidoyl-2-chloro-5-(pivalamidomethyl)benzamide formation at 2 uM after 4 hrs by LC-MS/MS analysis. It is filed as ADME, cell-based, Hepatocyte.
A short description of data set [22]: Drug metabolism in human hepatocytes assessed as 2-chloro-N-(4-(hydroxymethyl)-5-methyl-1H-imidazol-2-yl)-5-(pivalamidomethyl)benzamide formation at 2 uM after 4 hrs by LC-MS/MS analysis. Format: ADME, cell-based, Hepatocyte.
Data set [23] is described as follows: Drug metabolism in human hepatocytes assessed as 2-chloro-N-(4,5-dimethyl-1H-imidazol-2-yl)-5-((3-hydroxy-2,2-dimethylpropanamido)methyl)benzamide formation at 2 uM after 4 hrs by LC-MS/MS analysis. Format: ADME, cell-based, Hepatocyte.
Data set [24] is described as follows: Drug metabolism in rat hepatocytes assessed as 2-chloro-N-(4,5-dimethyl-1H-imidazol-2-yl)-5-((3-hydroxy-2,2-dimethylpropanamido)methyl)benzamide formation at 2 uM after 4 hrs by LC-MS/MS analysis. It is filed as ADME, cell-based, Hepatocyte.
Data set [25] in a line: Drug metabolism in rat hepatocytes assessed as 2-chloro-N-(4-(hydroxymethyl)-5-methyl-1H-imidazol-2-yl)-5-(pivalamidomethyl)benzamide formation at 2 uM after 4 hrs by LC-MS/MS analysis. Format: ADME, cell-based, Hepatocyte.

Regarding `CC(C)(C)C(=O)NCc1ccc(Cl)c(C(=O)Nc2nc(C#N)c[nH]2)c1`, the Drug metabolism result in [1] and in [2] was “Metabolite_Detected” each time.
Consider `CC(C)(C)C(=O)NCc1ccc(Cl)c(C(=O)Nc2nc(C(=O)Nc3ccccc3)c[nH]2)c1`, for which the Drug metabolism result in data set [3], in data set [4], in data set [5], in data set [6], in [7] and in data set [8] was “Metabolite_Detected” each time. In addition, the Drug metabolism result in [9] and in data set [10] was “Metabolite_Detected” throughout.
Take `CC(C)(CO)C(=O)NCc1ccc(Cl)c(C(=O)Nc2nc(C#N)c[nH]2)c1`: the Drug metabolism result in data set [11] and in data set [12] was “Metabolite_Detected” each time.
On to `CC(C)(C)C(=O)NCc1ccc(Cl)c(C(=O)Nc2nc(C(N)=O)c[nH]2)c1`, for which the Drug metabolism entry in data set [13] and in [14] was “Metabolite_Notdetected” throughout.
As for `CC(C)(C)C(=O)NCc1ccc(Cl)c(C(=O)Nc2nc(C(=O)O)c[nH]2)c1`, the Drug metabolism entry in data set [15], in [16], in [17] and in [18] was “Metabolite_Detected” in each case.
Turning to `Cc1[nH]c(NC(=O)c2cc(CNC(=O)C(C)(C)C)ccc2Cl)nc1CSC[C@H](NC(=O)CC[C@H](N)C(=O)O)C(=O)NCC(=O)O`, in data set [19], the Drug metabolism result was “Metabolite_Detected”.
Take `Cc1nc(NC(=O)c2cc(CNC(=O)C(C)(C)C)ccc2Cl)[nH]c1C`: the Drug metabolism entry in [20], in data set [21], in data set [22], in data set [23], in [24] and in data set [25] was “Metabolite_Detected” each time.
